Measurements: ChEMBL document CHEMBL4400546, “A Cinchona Alkaloid Antibiotic That Appears To Target ATP Synthase in Streptococcus pneumoniae” (J Med Chem, 2019)
Values after ≈ are worked out from the molar mass of the structure shown. Active and inactive are the calls of the source. The rule behind the calls is not given here.

Legend:
[1] = Mitochondrial toxicity in human HepG2 cells assessed as reduction in cell viability after 24 hrs in presence of galactose by CellTiter-Glo assay; format: cell-based
Summary of the method: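 HepG2 cells are grown in DMEM supplemented with 10 mM galactose or 10 mM glucose and treated for 24 h. Viability is read by CellTiter-Glo luminescence. The CC90 is the concentration inhibiting 90% of cell viability, taken from dose–response curves. Oligomycin and tamoxifen serve as controls.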

[2] = Cytotoxicity against human HepG2 cells assessed as reduction in cell viability after 48 hrs by Alamar Blue assay; format: cell-based
Streptococcus pneumoniae [3] = experiment: Bacteriostatic activity against Streptococcus pneumoniae D39 at 1 to 5 times MIC using 10^7CFU inoculum after 18 hrs by time-kill assay; format: functional, organism-based
Summary of the method: (§1)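 Time-kill in S. pneumoniae D39 at multiples of MIC. Killing is followed by OD620 up to 18 h, with CFU determined at each time point by plating. Vancomycin is the positive control. Four independent experiments.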

Streptococcus pneumoniae [4] = experiment: Bacteriostatic activity against Streptococcus pneumoniae D39 up 100 times MIC after 18 hrs by time-kill assay; format: functional, organism-based; summary of the method: as §1
[5] = tested on: Streptococcus pneumoniae D39; experiment: Inhibition of wild-type Streptococcus pneumoniae D39 ATP synthase atpE assessed as intracellular pH at 0.0625 ug/ml measured immediately post treatment by pH-sensitive GFP-based fluorescence assay (reference value: 7.34 +/- 0.04); format: cell-based
Summary of the method: (§2)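 S. pneumoniae D39 WT and isogenic atpE G142C or G145A mutants carry a plasmid-borne ratiometric pH-sensitive GFP biosensor. Cells are in PBS pH 7.2 with 10 mM glucose and are treated with compound, DMSO (0.5% v/v) or CCCP (10 µM). Intracellular pH is read immediately and at 5-min intervals. Two independent experiments, each in triplicate.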

Streptococcus pneumoniae [6] = experiment: Antibacterial activity against penicillin/erythromycin/meropenem/tetracycline-resistant Streptococcus pneumoniae TH2863 (19F) after 20 hrs by CLSI-based microdilution method; format: functional
Streptococcus pneumoniae [7] = experiment: Bactericidal activity against Streptococcus pneumoniae D39 after 24 hrs; format: functional; conditions: D39, 24 h
[8] = tested on: Streptococcus pneumoniae D39; experiment: Inhibition of wild-type Streptococcus pneumoniae D39 ATP synthase atpE assessed as intracellular pH at 0.0625 ug/ml measured at 5 mins by pH-sensitive GFP-based fluorescence assay (reference value: 7.34 +/- 0.04); format: cell-based; summary of the method: as §2
Pseudomonas aeruginosa = experiment: Antibacterial activity against Pseudomonas aeruginosa TH4090 after 20 hrs by CLSI-based microdilution method; format: functional; conditions: TH4090, 20 h
Streptococcus pyogenes = experiment: Antibacterial activity against Streptococcus pyogenes ST157 after 20 hrs by CLSI-based microdilution method; format: functional; conditions: ST157, 20 h
Enterococcus faecium = experiment: Antibacterial activity against Enterococcus faecium TH6064 after 20 hrs by CLSI-based microdilution method; format: functional; conditions: TH6064, 20 h
Klebsiella pneumoniae = experiment: Antibacterial activity against Klebsiella pneumoniae ATCC 13883 after 20 hrs by CLSI-based microdilution method; format: functional; conditions: ATCC 13883, 20 h
Streptococcus pneumoniae [9] = experiment: Bacteriostatic activity against Streptococcus pneumoniae D39 at 1 to 5 times MIC after 18 hrs by time-kill assay; format: functional, organism-based; summary of the method: as §1
Streptococcus pneumoniae [10] = experiment: Antibacterial activity against optochin-resistant Streptococcus pneumoniae R6 expressing atpE G142C mutant after 20 hrs by CLSI-based microdilution method; format: functional; conditions: R6, 20 h
Streptococcus pneumoniae [11] = experiment: Bacteriostatic activity against Streptococcus pneumoniae D39 assessed as resistant frequency at 4 to 16 times MIC after 24 hrs by time-kill assay; format: functional, organism-based
Streptococcus pneumoniae [12] = experiment: Antibacterial activity against amoxicillin/penicillin/erythromycin/ertapenem/moxifloxacin/cefotaxime-resistant Streptococcus pneumoniae TH2889 (6B) after 20 hrs by CLSI-based microdilution method; format: functional
Streptococcus mitis = experiment: Antibacterial activity against Streptococcus mitis ST138 after 20 hrs by CLSI-based microdilution method; format: functional; conditions: ST138, 20 h
[13] = tested on: Streptococcus pneumoniae D39; experiment: Inhibition of wild-type Streptococcus pneumoniae D39 ATP synthase atpE G145 mutant assessed as reduction in intracellular pH at >2 ug/ml measured at 5 mins by pH-sensitive GFP-based fluorescence assay; format: cell-based; summary of the method: as §2
Streptococcus pneumoniae [14] = experiment: Potentiation of levofloxacin-induced antibacterial activity against Streptococcus pneumoniae D39 at 2 times MIC after 20 hrs by checkerboard assay; format: functional
Summary of the method: (§3)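 Checkerboard combination assay in S. pneumoniae D39 with the partner antibiotic. Fractional inhibitory concentration indices were calculated, and the minimum FICI was taken per combination. Three to four independent checkerboards were run.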

Acinetobacter baumannii = experiment: Antibacterial activity against Acinetobacter baumannii TH9781 after 20 hrs by CLSI-based microdilution method; format: functional; conditions: TH9781, 20 h
[15] = tested on: Mycobacterium tuberculosis; experiment: Antibacterial activity against Mycobacterium tuberculosis H37Rv after […] by CLSI-based microdilution method; format: functional
Streptococcus pneumoniae [16] = experiment: Potentiation of penicillin-induced antibacterial activity against Streptococcus pneumoniae D39 at 2 times MIC after 20 hrs by checkerboard assay; format: functional; summary of the method: as §3
Streptococcus pneumoniae [17] = experiment: Antibacterial activity against Streptococcus pneumoniae R6 after 20 hrs by CLSI-based microdilution method; format: functional; conditions: R6, 20 h
Streptococcus pneumoniae [18] = experiment: Antibacterial activity against Streptococcus pneumoniae D39 after 20 hrs by CLSI-based microdilution method; format: functional; conditions: D39, 20 h
Escherichia coli = experiment: Antibacterial activity against Escherichia coli TH4746 after 20 hrs by CLSI-based microdilution method; format: functional; conditions: TH4746, 20 h
Streptococcus pneumoniae [19] = experiment: Potentiation of vancomycin-induced antibacterial activity against Streptococcus pneumoniae D39 at 2 times MIC after 20 hrs by checkerboard assay; format: functional; summary of the method: as §3
Streptococcus pneumoniae [20] = experiment: Antibacterial activity against amoxicillin/penicillin/cefotaxime/erythromycin/tetracycline-resistant Streptococcus pneumoniae TH2784 (19F) after 20 hrs by CLSI-based microdilution method; format: functional
[21] = tested on: Streptococcus pneumoniae D39; experiment: Inhibition of wild-type Streptococcus pneumoniae D39 ATP synthase atpE G142C mutant assessed as reduction in intracellular pH at >0.25 to 8 ug/ml measured at 5 mins by pH-sensitive GFP-based fluorescence assay; format: cell-based; summary of the method: as §2
Enterobacter cloacae = experiment: Antibacterial activity against Enterobacter cloacae TH11715 after 20 hrs by CLSI-based microdilution method; format: functional; conditions: TH11715, 20 h
[22] = tested on: Streptococcus pneumoniae D39; experiment: Inhibition of wild-type Streptococcus pneumoniae D39 ATP synthase atpE assessed as intracellular pH at 0.25 ug/ml measured at 15 mins by pH-sensitive GFP-based fluorescence assay (reference value: 7.34 +/- 0.04); format: cell-based; summary of the method: as §2
[23] = tested on: Streptococcus pneumoniae D39; experiment: Inhibition of wild-type Streptococcus pneumoniae D39 ATP synthase atpE assessed as intracellular pH at 0.25 ug/ml measured at 10 mins by pH-sensitive GFP-based fluorescence assay (reference value: 7.34 +/- 0.04); format: cell-based; summary of the method: as §2
Streptococcus pneumoniae [24] = experiment: Antibacterial activity against optochin-resistant Streptococcus pneumoniae R6 expressing atpE G145A mutant after 20 hrs by CLSI-based microdilution method; format: functional; conditions: R6, 20 h
[25] = tested on: Streptococcus pneumoniae D39; experiment: Inhibition of wild-type Streptococcus pneumoniae D39 ATP synthase atpE assessed as intracellular pH at 0.25 ug/ml measured at 5 mins by pH-sensitive GFP-based fluorescence assay (reference value: 7.34 +/- 0.04); format: cell-based; summary of the method: as §2
[26] = tested on: Streptococcus pneumoniae D39; experiment: Inhibition of wild-type Streptococcus pneumoniae D39 ATP synthase atpE assessed as intracellular pH at 8 ug/ml measured at 5 mins by pH-sensitive GFP-based fluorescence assay (reference value: 7.34 +/- 0.04); format: cell-based; summary of the method: as §2
Streptococcus pneumoniae [27] = experiment: Potentiation of rifampicin-induced antibacterial activity against Streptococcus pneumoniae D39 at 2 times MIC after 20 hrs by checkerboard assay; format: functional; summary of the method: as §3
[28] = Mitochondrial toxicity in human HepG2 cells assessed as reduction in cell viability after 24 hrs in presence of glucose by CellTiter-Glo assay; format: cell-based
Summary of the method: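 HepG2 cells grown in DMEM with 10 mM glucose, treated 24 h; viability read by CellTiter-Glo luminescence. Value is the concentration giving 90% loss of viability (CC90) from dose-response curves, top concentration 300 µM.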

[29] = tested on: Streptococcus pneumoniae D39; experiment: Inhibition of wild-type Streptococcus pneumoniae D39 ATP synthase atpE G142C mutant assessed as change in intracellular pH at 0.25 ug/ml measured at 5 mins by pH-sensitive GFP-based fluorescence assay (reference value: 7.34 +/- 0.04); format: cell-based; summary of the method: as §2
Staphylococcus aureus = experiment: Antibacterial activity against Staphylococcus aureus TH4114 after 20 hrs by CLSI-based microdilution method; format: functional; conditions: TH4114, 20 h
Streptococcus pneumoniae [30] = experiment: Antibacterial activity against amoxicillin/penicillin/chloramphenicol/erythromycin/meropenem/cefotaxime-resistant Streptococcus pneumoniae TH2582 (19A) after 20 hrs by CLSI-based microdilution method; format: functional
Streptococcus pneumoniae [31] = experiment: Bactericidal activity against Streptococcus pneumoniae D39 assessed as fold reduction in CFU at 5 times MIC after 3 hrs by time-kill assay relative to control; format: functional; summary of the method: as §1

## CC=C1C[N@]2CC[C@H]1C[C@H]2[C@H](O)c1ccnc2ccc(OC3CCC3)cc12
[1]
  CC90 at 24 h: 150 µM
[2]
  CC50 at 48 h: 56 µM
Streptococcus pneumoniae [3]
  Activity: Active
Streptococcus pneumoniae [4]
  Activity: Active
[5]
  pH: 7.11
Streptococcus pneumoniae [6]
  MIC: 0.5 to 1 µg/mL (≈ 1.37 to 2.74 µM)
Streptococcus pneumoniae [7]
  MBC: 1 to 2 µg/mL (≈ 2.74 to 5.49 µM)
[8]
  pH: 7.02
Pseudomonas aeruginosa
  MIC: > 128 µg/mL
Streptococcus pyogenes
  MIC: 32 µg/mL (≈ 87.8 µM)
Enterococcus faecium
  MIC: 64 to 128 µg/mL (≈ 176 to 351 µM)
Klebsiella pneumoniae
  MIC: 128 µg/mL (≈ 351 µM)
Streptococcus pneumoniae [9]
  Activity: Active
Streptococcus pneumoniae [10]
  MIC: 8 to 16 µg/mL (≈ 21.9 to 43.9 µM)
Streptococcus pneumoniae [11]
  Activity: Active
Streptococcus pneumoniae [12]
  MIC: 0.5 µg/mL (≈ 1.37 µM)
Streptococcus mitis
  MIC: 16 µg/mL (≈ 43.9 µM)
[13]
  inhibition: Active
Streptococcus pneumoniae [14]
  FIC: 0.63 - 1
Acinetobacter baumannii
  MIC: 128 µg/mL (≈ 351 µM)
[15]
  MIC: > 256 µg/mL
Streptococcus pneumoniae [16]
  FIC: 0.63 - 1
Streptococcus pneumoniae [17]
  MIC: 0.5 µg/mL (≈ 1.37 µM)
Streptococcus pneumoniae [18]
  MIC: 0.7 µM (≈ 0.255 µg/mL)
Escherichia coli
  MIC: > 128 µg/mL
Streptococcus pneumoniae [19]
  FIC: 0.63 - 1
Streptococcus pneumoniae [20]
  MIC: 0.5 µg/mL (≈ 1.37 µM)
[21]
  inhibition: Active
Enterobacter cloacae
  MIC: > 128 µg/mL
[22]
  deltapH: -0.52
[23]
  pH: 6.68
Streptococcus pneumoniae [24]
  MIC: 4 µg/mL (≈ 11 µM)
[25]
  pH: 6.82
[26]
  pH: 6.66
Streptococcus pneumoniae [27]
  FIC: 0.63 - 1
[28]
  CC90 at 24 h: 150 µM
[29]
  deltapH: < 0.03
Staphylococcus aureus
  MIC: 128 µg/mL (≈ 351 µM)
Streptococcus pneumoniae [30]
  MIC: 0.25 to 0.5 µg/mL (≈ 0.686 to 1.37 µM)

## CN[C@H](CC(C)C)C(=O)N[C@H]1C(=O)N[C@@H](CC(N)=O)C(=O)N[C@H]2C(=O)N[C@H]3C(=O)N[C@H](C(=O)N[C@H](C(=O)O)c4cc(O)cc(O)c4-c4cc3ccc4O)[C@H](O)c3ccc(c(Cl)c3)Oc3cc2cc(c3O[C@@H]2O[C@H](CO)[C@@H](O)[C@H](O)[C@H]2O[C@H]2C[C@](C)(N)[C@H](O)[C@H](C)O2)Oc2ccc(cc2Cl)[C@H]1O [VANCOMYCIN]
Streptococcus pneumoniae [31]
  fold change (FC): 1000
